Results: PubChem BioAssay
Values without a mark were called inactive. The source made the active and inactive calls.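 The calls were made as follows, unless noted: active = viability at or under a set limit in both replicates, limit being median viability minus 3 SD (cut at about 48% in these data, passing the limit was not always enough); inconclusive = at or under the limit in just one replicate; inactive = at or above the limit in both replicates.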

test: HUVEC growth inhibition – cell-based, human, primary screen (AID 575;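 active = viability at or below 30% in both replicate assays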;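 also: 100% = median of untreated cell wells with 0.1% DMSO on each plate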); details: HUVEC proliferation, CellTiter-Glo luminescence, 72 h; at 10 µM; stronger effect = lower value
Summary of the method: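 Assay system: primary human umbilical vein endothelial cells / Buffer or medium: endothelial basal medium with 2% FBS plus growth supplements / Compound dosing: one dose, 10 µM final, 0.1% DMSO / Timing: 72 h treatment at 37 °C / Signal: CTG luminescence / Benchmarks: 32 DMSO-only cell-control wells (high), 32 MePR drug-control wells (low) per plate / Plate: collagen-coated 384-well format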

Row | Compound | viability
1 | C=CCC(NCc1ccco1)c1ccc(OC)cc1OC (configuration not stated) | 99.1%
2 | CCN(c1cccc(C(F)(F)F)c1)S(=O)(=O)c1ccc2c(c1)CCN2C(=O)C1CC1 | 65.8%
3 | COc1ccc(OC)c(S(=O)(=O)N2CCC(C(=O)NCC3CCCO3)CC2)c1 (configuration not stated) | 106%
4 | Cn1c(COc2ccc(Cl)cc2)nnc1SCC(=O)NC1CCCCC1 | 89.5%
5 | CCN(c1c(C)n(C)n(-c2ccccc2)c1=O)S(C)(=O)=O | 102%
6 | CCc1nc(N)c(C#N)c(-c2ccc(OC)c(OC)c2)c1C | 91.4%
7 | CSCCC(NC(=O)c1occc1C)C(=O)O (configuration not stated) | 103%
8 | Cc1cccc(N2CCN(S(=O)(=O)c3ccc4c(c3)CCC(=O)N4)CC2C)c1 (configuration not stated) | 84.7%
9 | c1cnn(-c2cc(N3CCOCC3)ncn2)c1 | 90.2%
10 | Cc1cccc(NC(=O)COc2ccc(Br)cc2)n1 | 90.5%
11 | CCOC(=O)c1ccc(-c2c(C(=O)OCC)oc3cc(O)c(CC)cc3c2=O)o1 | 76.6%
12 | CC(C)NC(=O)CSCc1ccccc1Cl | 86.8%
13 | O=C(CSc1n[nH]c(-c2cccs2)n1)N1CCN(S(=O)(=O)c2ccccc2)CC1 | 97.4%
14 | O=S(=O)(c1ccc2ccccc2c1)N1CCCCC1 | 78%
15 | C=CCn1c(CC#N)nnc1N1CCOCC1 | 100%
16 | COc1ccc(OC)c(C2=NOC(C(=O)Nc3cccnc3)C2)c1 (configuration not stated) | 102%

test: growth inhibitors of H69AR lung tumor, primary screen, human, duplicate replicates (AID 580); details: H69AR lung tumor cells viability, ATP luminescence, 72 h; at 10 µM; stronger effect = lower value;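 also: 100% = mean luminescence of untreated wells and 0% = no signal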

Row | Compound | viability
17 | CCn1c(SCC(=O)Nc2nnc(C)s2)nnc1-c1ccncc1 | 95.5%
18 | O=C1CN(Cc2ccccc2)C(=NCc2ccco2)S1 | 86.7%
19 | COc1ccc(NC(=O)c2cc(C(C)C)on2)c(OC)c1 | 88%
20 | COc1ccc(N2CCN(CCCNC(=O)C3(S(=O)(=O)c4ccc(Cl)cc4)CC3)CC2)cc1 | 83.1%
21 | O=c1oc2ccccc2c2c1ncn2-c1ccccc1 | 89.1%
22 | O=C(Cn1ncc2ccccc21)N1CCN(c2cccc(C(F)(F)F)c2)CC1 | 87.1%
23 | O=C(NCc1ccccn1)c1cccs1 | 105%
24 | O=C(NC1CCCC1)C1CC1c1ccccc1 (configuration not stated) | 98.3%
25 | CCNc1nc(N2CCOCC2)nc(N(c2ccccc2)c2ccccc2)n1 | 84.2%
26 | Cc1ccc(S(=O)(=O)N(C)Cc2cc3ccccc3[nH]c2=O)cc1 | 91.5%
27 | COc1ccc(S(=O)(=O)N2CCN(CC(=O)Nc3ccc(C)c(F)c3)CC2)cc1 | 25.5% (active)
28 | CC(C)(C)C(=O)/C=C(\N)c1ccccn1 | 100%
29 | O=c1c2cc(N3CCOCC3)ccc2[nH]c(=S)n1CCCN1CCCCC1 | 95.9%
30 | O=C(CC1CCS(=O)(=O)C1)Nc1ccc[nH]c1=O (configuration not stated) | 106%
31 | CCC(=O)c1ccc(OC(=O)c2ccc(Br)o2)cc1 | 108%
32 | CC1CCN(CCn2c(=S)[nH]c3ncccc3c2=O)CC1 | 104%

Row | Compound | viability
33 | CC(C)CC(=O)CN1C(=O)C2(OCCO2)c2ccccc21 | 89.6%
34 | CS(=O)(=O)c1ccc2nc(NC(=O)CCC(=O)c3cccs3)sc2c1 | 69.8%
35 | O=S(=O)(NCc1cn2ccsc2n1)c1ccc2c(c1)OCCO2 | 105%
36 | CC1(CC(=O)O)C(=O)N=C2C=CC=CN21 (configuration not stated) | 89.4%
37 | CCN(CC)S(=O)(=O)c1cccc(-c2nnc(SCC(N)=O)n2CCc2ccccc2)c1 | 74.7%
38 | CC1(C)Cc2noc(N)c2C(C)(C)N1O | 95.6%
39 | CCOc1ccc(Cc2nn[nH]n2)cc1 | 101%
40 | CC(C)NC(=O)CSc1nnc(-c2ccc(C(C)(C)C)cc2)n1C | 103%
41 | C=CCC(NCc1ccco1)c1ccc(OC)cc1OC (configuration not stated) | 93%
42 | CCN(c1cccc(C(F)(F)F)c1)S(=O)(=O)c1ccc2c(c1)CCN2C(=O)C1CC1 | 82.5%
43 | COc1ccc(OC)c(S(=O)(=O)N2CCC(C(=O)NCC3CCCO3)CC2)c1 (configuration not stated) | 98.9%
44 | Cn1c(COc2ccc(Cl)cc2)nnc1SCC(=O)NC1CCCCC1 | 103%
45 | CCN(c1c(C)n(C)n(-c2ccccc2)c1=O)S(C)(=O)=O | 95.6%
46 | CCc1nc(N)c(C#N)c(-c2ccc(OC)c(OC)c2)c1C | 87.2%
47 | CSCCC(NC(=O)c1occc1C)C(=O)O (configuration not stated) | 103%
